The record followed here is ChEMBL document CHEMBL1147861, “SAR studies on a novel series of human cytomegalovirus primase inhibitors” (Bioorg Med Chem Lett, 2007).

For series [1], the system named is Human betaherpesvirus 5. Nature of the series: Antiviral activity against HCMV infected HFF cells after 5 days by dot blot assay. The format is functional, organism-based. A digest of the protocol: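 HFF fibroblasts infected with luciferase-expressing recombinant CMV (rCMVLUC), then cultured 5 days across a range of drug concentrations. Viral DNA harvested, immobilized on membrane, hybridized with radiolabeled CMV-specific probe. IC50 = concentration giving 50% reduction of membrane-bound radioactivity relative to vehicle-only infected cells.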

A short description of series [2]: Bioavailability in rat at 2 mg/kg, po. Format: ADME, organism-based. The settings on record: in vivo.
Series [3] is described as follows: Clearance in rat. The conditions noted are these: in vivo. The format is ADME, organism-based.
A short description of series [4]: Oral bioavailability in rat. The settings on record: in vivo. The format is ADME, organism-based.
A short description of series [5]: Cytotoxicity against human bone marrow cells assessed as inhibition of CFU-GM formation after 15 days. The format is cell-based, Bone marrow cell. In outline:
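Human bone marrow cells washed in IMDM–2% FBS, viable nucleated/mononuclear cells counted, adjusted to 10⁶ cells/mL, drug added, diluted 1:10 in methylcellulose medium and plated. After 15 days at 37 °C, humid 5% CO₂, CFU-GM colonies counted microscopically; IC50 = concentration halving colony formation.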

Series [6] has as its system Human betaherpesvirus 5. Nature of the series: Antiviral activity against HCMV infected HFF cells after 5 to 7 days by viral yield assay. Format: functional. In outline:
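rCMVLUC-infected HFF cells incubated 5–7 days with varying drug concentrations; viral yield determined by immunofluorescence using human anti-HCMV antiserum.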

A short description of series [7]: Cytotoxicity against human Jurkat cells by alamar blue assay. Format: cell-based. In outline:
(§1)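 Cells seeded and exposed to a range of compound concentrations; Alamar blue added at 0, 24, 48 and 72 h, fluorescence read after further 3 h incubation. IC50 = concentration inhibiting cell growth by 50%.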

A short description of series [8]: Cytotoxicity against HFF cells by alamar blue assay. Format: cell-based. The conditions noted are these: human. In outline:
as §1

Where [9] appears, read: Human betaherpesvirus 5, HFF, 120 h.

SMILES strings stand for the structures.

Consider `Cc1nc(NCc2ccc(F)cc2Cl)nc(-n2ccnc2C)c1[N+](=O)[O-]`, for which 250 nM corresponded to half-maximal inhibition in the series with Human betaherpesvirus 5 [1] (setting [9]) (IC50).
Same read-out and setting: for `CCSCCNc1nc(C)c([N+](=O)[O-])c(-n2ccnc2C)n1` the value was 200 nM; for `Cc1nc(NCc2ccc(C(F)(F)F)cc2F)nc(-n2ccnc2C)c1[N+](=O)[O-]`, 200 nM.
For the molecule `Cc1nc(NCc2cccc(Cl)c2Cl)nc(-n2ccnc2C)c1[N+](=O)[O-]`, in the series with Human betaherpesvirus 5 [1] (setting [9]), the midpoint of inhibition, the IC50, lay at 200 nM. In other words, the sub-micromolar range.
Still for that read-out and setting: the value for `Cc1nc(NCc2ccccn2)nc(-n2ccnc2C)c1[N+](=O)[O-]` was 500 nM; that for `CCNc1nc(C)c([N+](=O)[O-])c(-n2ccnc2C)n1` was 1000 nM; that for `CCC(C)Nc1nc(C)c([N+](=O)[O-])c(-n2ccnc2C)n1` (stereo not given) was 500 nM.
Still for that read-out and setting: the value for `COCC(C)Nc1nc(C)c([N+](=O)[O-])c(-n2ccnc2C)n1` (stereo not given) was 900 nM; that for `Cc1nc(NC2CCCC2)nc(-n2ccnc2C)c1[N+](=O)[O-]` was 600 nM; that for `Cc1nc(N[C@@H]2CCO[C@@H]2C)nc(-n2ccnc2C)c1[N+](=O)[O-]` was 500 nM.
Same read-out and setting: for `Cc1nc(NC2CCS(=O)(=O)CC2)nc(-n2ccnc2C)c1[N+](=O)[O-]` the value was more than 5000 nM; for `Cc1nc(NCC2CCCCO2)nc(-n2ccnc2C)c1[N+](=O)[O-]` (stereo not given), 4000 nM; for `Cc1nc(NCC2CCCO2)nc(-n2ccnc2C)c1[N+](=O)[O-]` (stereo not given), 1000 nM.
In the case of `Cc1nc(NCC2OCCC2C)nc(-n2ccnc2C)c1[N+](=O)[O-]` (stereo not given), in the series with Human betaherpesvirus 5 [1] (setting [9]), the 50% inhibitory concentration (IC50) was determined as 300 nM. This IC50 is about 3.3-fold lower than that of the molecule before.
Same read-out and setting: for `Cc1ccc(CNc2nc(C)c([N+](=O)[O-])c(-n3ccnc3C)n2)cc1` the value was 1600 nM.
The same measure, in the same setting: for `Cc1nc(NCc2ccc(F)cc2)nc(-n2ccnc2C)c1[N+](=O)[O-]` the value was 150 nM; for `Cc1nc(NC(C)CC(C)C)nc(-n2ccnc2C)c1[N+](=O)[O-]` (stereo not given), 130 nM.
For `Cc1nc(NC(C)CCc2ccccc2)nc(-n2ccnc2C)c1[N+](=O)[O-]` (stereo not given), in the series on Human betaherpesvirus 5 [1] (setting [9]), the half-maximal inhibitory concentration (IC50) amounted to 350 nM.
Same read-out and setting: for `COCCCNc1nc(C)c([N+](=O)[O-])c(-n2ccnc2C)n1` the value was 2300 nM; for `Cc1ccccc1CNc1nc(C)c([N+](=O)[O-])c(-n2ccnc2C)n1`, 200 nM.
On the same count and under the same terms, for `Cc1cccc(CNc2nc(C)c([N+](=O)[O-])c(-n3ccnc3C)n2)c1` the value was 500 nM; for `Cc1nc(N[C@H]2CCS(=O)(=O)[C@@H]2C)nc(-n2ccnc2C)c1[N+](=O)[O-]`, 2000 nM.
On the same count and under the same terms, for `Cc1nc(NCc2ccc(C(F)(F)F)cc2)nc(-n2ccnc2C)c1[N+](=O)[O-]` the value was 200 nM.
With `Cc1nc(NCc2cccc(OC(F)(F)F)c2)nc(-n2ccnc2C)c1[N+](=O)[O-]`, in the series on Human betaherpesvirus 5 [1] (setting [9]), the half-inhibitory concentration (IC50) was 300 nM.
Still for that read-out and setting: for `Cc1nc(N[C@H]2COC[C@H]2C)nc(-n2ccnc2C)c1[N+](=O)[O-]` the value was 200 nM.
`Cc1nc(N)nc(-n2ccnc2C)c1[N+](=O)[O-]`: the IC50 in the series with Human betaherpesvirus 5 [1] (setting [9]) was 2000 nM. Besides, the bioavailability in series [2] was determined as 59%.
`Cc1nc(NCc2cccnc2)nc(-n2ccnc2C)c1[N+](=O)[O-]` came in with an IC50 in the series with Human betaherpesvirus 5 [1] (setting [9]) of 800 nM. This counts as sub-micromolar.
Same read-out and setting: the value for `Cc1nc(NCC2CCCCC2)nc(-n2ccnc2C)c1[N+](=O)[O-]` was 120 nM; that for `Cc1nc(NC2CCC[C@H](C)C2)nc(-n2ccnc2C)c1[N+](=O)[O-]` (stereo not given in full) was 150 nM.
The same measure, in the same setting: the value for `Cc1nc(NC2CCC[C@@H](C)C2)nc(-n2ccnc2C)c1[N+](=O)[O-]` (stereo not given in full) was 150 nM; that for `COc1cccc(CNc2nc(C)c([N+](=O)[O-])c(-n3ccnc3C)n2)c1` was 300 nM.
On the same count and under the same terms, the value for `Cc1nc(N[C@H]2CCCC[C@@H]2C)nc(-n2ccnc2C)c1[N+](=O)[O-]` was 100 nM.
The molecule `Cc1nc(N[C@H]2CCCC[C@H]2C)nc(-n2ccnc2C)c1[N+](=O)[O-]` had an IC50 with Human betaherpesvirus 5 [1] (setting [9]) of 700 nM.
The same measure, in the same setting: for `Cc1nc(N[C@@H]2COC[C@@H]2C)nc(-n2ccnc2C)c1[N+](=O)[O-]` the value was 150 nM; for `Cc1nc(NC2CCCOC2C)nc(-n2ccnc2C)c1[N+](=O)[O-]` (stereo not given), 700 nM; for `Cc1nc(NC2CCSC2)nc(-n2ccnc2C)c1[N+](=O)[O-]` (stereo not given), 250 nM.
The same measure, in the same setting: for `CC[C@H]1CCCC[C@@H]1Nc1nc(C)c([N+](=O)[O-])c(-n2ccnc2C)n1` the value was 90 nM.
Turning to `Cc1nc(N[C@H]2CC=CC[C@@H]2C)nc(-n2ccnc2C)c1[N+](=O)[O-]`, the IC50 with Human betaherpesvirus 5 [1] (setting [9]) was 300 nM.
The same measure, in the same setting: for `CC[C@@H]1CC=CC[C@@H]1Nc1nc(C)c([N+](=O)[O-])c(-n2ccnc2C)n1` the value was 100 nM; for `Cc1nc(NCCC(C)C)nc(-n2ccnc2C)c1[N+](=O)[O-]`, 300 nM.
The same measure, in the same setting: for `Cc1nc(NC(C)CCC(C)C)nc(-n2ccnc2C)c1[N+](=O)[O-]` (stereo not given) the value was 2300 nM; for `Cc1nc(NCc2cc(F)ccc2F)nc(-n2ccnc2C)c1[N+](=O)[O-]`, 150 nM.
The same measure, in the same setting: the value for `Cc1nc(NCc2cc(C(F)(F)F)cc(C(F)(F)F)c2)nc(-n2ccnc2C)c1[N+](=O)[O-]` was 15000 nM; that for `Cc1nc(NCc2ccccc2OC(F)(F)F)nc(-n2ccnc2C)c1[N+](=O)[O-]` was 200 nM.
`Cc1nc(NC[C@@H]2OCCC[C@H]2C)nc(-n2ccnc2C)c1[N+](=O)[O-]`: in the series with Human betaherpesvirus 5 [1] (setting [9]), the 50% inhibitory concentration (IC50) turned out to be 400 nM.
`Cc1nc(NC2CCCCC2C)nc(-n2ccnc2C)c1[N+](=O)[O-]` (stereo not given) showed a concentration for half-maximal inhibition (IC50) with Human betaherpesvirus 5 [1] (setting [9]) of 80 nM.
On the same count and under the same terms, for `CCS(=O)(=O)CCNc1nc(C)c([N+](=O)[O-])c(-n2ccnc2C)n1` the value was 1300 nM; for `Cc1nc(NCc2ccc(Cl)c(Cl)c2)nc(-n2ccnc2C)c1[N+](=O)[O-]`, 200 nM.
In the series with Human betaherpesvirus 5 [1] (setting [9]), `Cc1nc(N[C@H]2CCOC[C@@H]2C)nc(-n2ccnc2C)c1[N+](=O)[O-]` registered an IC50 of 130 nM. This molecule also showed a clearance in series [3] of 36.7 mL/min/kg. The same molecule registered a bioavailability in series [4] of 57%.
For the molecule `Cc1nc(NC2CCCCC2)nc(-n2ccnc2C)c1[N+](=O)[O-]`, the 50% inhibitory concentration (IC50) in the series with Human betaherpesvirus 5 [1] (setting [9]) worked out at 200 nM.
The molecule `Cc1nc(NC2CCC(C)CC2)nc(-n2ccnc2C)c1[N+](=O)[O-]` (stereo not given) showed an IC50 in the series with Human betaherpesvirus 5 [1] (setting [9]) of 200 nM.
On the same count and under the same terms, the value for `Cc1nc(NC2CCCC2C)nc(-n2ccnc2C)c1[N+](=O)[O-]` (stereo not given) was 500 nM.
On the same count and under the same terms, the value for `Cc1nc(NC2CCOCC2)nc(-n2ccnc2C)c1[N+](=O)[O-]` was 3000 nM; that for `Cc1nc(NC2CCSCC2)nc(-n2ccnc2C)c1[N+](=O)[O-]` was 400 nM.
Still for that read-out and setting: for `Cc1nc(NCc2ccc(Cl)cc2)nc(-n2ccnc2C)c1[N+](=O)[O-]` the value was 300 nM; for `Cc1nc(NCc2cccc(F)c2)nc(-n2ccnc2C)c1[N+](=O)[O-]`, 250 nM; for `Cc1nc(NCc2ccc(F)c(F)c2)nc(-n2ccnc2C)c1[N+](=O)[O-]`, 400 nM.
Take `Cc1nc(N[C@@H]2CCO[C@H]2C)nc(-n2ccnc2C)c1[N+](=O)[O-]`: the concentration for half-maximal inhibition (IC50) in the series with Human betaherpesvirus 5 [1] (setting [9]) worked out at 600 nM.
Still for that read-out and setting: the value for `Cc1nc(N[C@H]2CC=CC[C@H]2C)nc(-n2ccnc2C)c1[N+](=O)[O-]` was 1500 nM; that for `Cc1nc(NC2CCC(C)C2)nc(-n2ccnc2C)c1[N+](=O)[O-]` (stereo not given) was 100 nM.
On to `Cc1nc(N[C@@H]2COC[C@@H]2C)nc(-n2ccnc2C)c1[N+](=O)[O-].Cl`, for which, in series [5], the 50% cytotoxic concentration (CC50) at 360 h was determined as 50000 nM. In the series with Human betaherpesvirus 5 [6], this molecule returned an EC99.9 of 0.4 µM. Moreover, the CC50 in series [7] was determined as 50000 nM; in series [8], 100000 nM. This molecule came in with an IC50 in the series on Human betaherpesvirus 5 [1] (hff) of 130 nM. For the same molecule, in series [3], the clearance is 23.3 mL/min/kg. Moreover, in series [4], the bioavailability worked out at 21%.
With `Nc1ccn(C[C@@H](CO)OCP(=O)(O)O)c(=O)n1.O.O` [CIDOFOVIR], in series [5], the 50% cytotoxic concentration (CC50) at 360 h turned out to be 6000 nM. In the series on Human betaherpesvirus 5 [6], this molecule had an EC99.9 of 0.9 µM. Further, the CC50 in series [7] and in series [8] was 100000 nM in each case. In the series with Human betaherpesvirus 5 [1] (setting [9]), this molecule yielded an IC50 of 350 nM.
With `Nc1nc2c(ncn2COC(CO)CO)c(=O)[nH]1` [GANCICLOVIR], the cytotoxic concentration (CC50) at 360 h in series [5] stood at 30000 nM. In addition, the EC99.9 with Human betaherpesvirus 5 [6] came out at 5 µM. Also, the CC50 in series [7] and in series [8] was more than 100000 nM in each case. For the same molecule, the concentration for half-maximal inhibition (IC50) with Human betaherpesvirus 5 [1] (setting [9]) stood at 1000 nM.
